Source: PubChem (The Scripps Research Institute Molecular Screening Center)
TRPML3 ag = human mucolipin-3 channel agonism; Q8TDD5; HEK293 TRPML3-YFP, Fluo-8 calcium fluorescence; 100% = the carbachol control signal; activation, % at 3 µM; 220,000 tested, 0.29% active; AID 1448;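 active means activation above its plate's cutoff, the mean activation of the plate's test wells plus 3 SD, cut at about 12% in these data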;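 further: 0% = DMSO only wells and 100% = carbachol wells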
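Test system: HEK293 cells stably carrying human TRPML3-YFP; Doses: single dose, 3 µM final nominal compound, 0.3% DMSO final; Schedule: dye loading 1 h 37 °C then 30 min ambient, 125 s read; Technique: Fluo-8 calcium fluorescence; Benchmarks: high control carbachol 87 µM, low control DMSO.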
V1R ag counter = activates human V1a receptor in oxytocin agonist counter-screen; P37288; CHO-V1R cells, Fluo-8 calcium fluorescence, agonist mode; 0% DMSO, 100% 3 nM vasopressin; activation, % at 3 µM; 320,000 tested, 0.25% active;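 active means activation above the mean activation of all tested compounds plus 3 SD, per screening run, cut at about 20% in these data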;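 further: signal is peak over basal fluorescence ratio across a 100 second FLIPR read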
zfTRPN1 agonist = activates the zebrafish TRPN1 channel | HEK293 zebrafish TRPN1-YFP, Fluo-8 calcium fluorescence; 100% = response to 87 µM carbachol | activation, % at 3 µM | 220,000 tested, 0.18% active;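 active means activation above its plate's cutoff, the mean activation of test wells on that plate plus 3 SD, cut at about 19% in these data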;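 further: 0% = DMSO alone and 100% = 87 µM carbachol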
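System: zebrafish TRPN1-YFP in HEK293 cells / Dosing: 3 µM single point / Timing: dye loading 1 h at 37 °C, then 30 min room temperature / Signal: Fluo-8 calcium fluorescence, excitation 470-495 nm, emission 515-575 nm / Read-out basis: percent activation from peak over basal fluorescence ratio, control-normalized / Control set: high carbachol 87 µM, low DMSO alone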
OXTR potentiate = potentiators of human oxytocin receptor | P30559 | CHO-OTR cells, Fluo-8 calcium fluorescence, potentiator mode; 0% = oxytocin EC15, 100% = EC100 | activation, % at 3 µM | 320,000 tested, 0.061% active;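 active means activation above that plate's cutoff, the mean activation of tested compounds plus 3 SD, cut at about 6.6% in these data, passing the limit was not always enough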;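 further: 100% uses oxytocin at 75 nM as the full agonist control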
Target sequence (P30559 whole entry, looked up): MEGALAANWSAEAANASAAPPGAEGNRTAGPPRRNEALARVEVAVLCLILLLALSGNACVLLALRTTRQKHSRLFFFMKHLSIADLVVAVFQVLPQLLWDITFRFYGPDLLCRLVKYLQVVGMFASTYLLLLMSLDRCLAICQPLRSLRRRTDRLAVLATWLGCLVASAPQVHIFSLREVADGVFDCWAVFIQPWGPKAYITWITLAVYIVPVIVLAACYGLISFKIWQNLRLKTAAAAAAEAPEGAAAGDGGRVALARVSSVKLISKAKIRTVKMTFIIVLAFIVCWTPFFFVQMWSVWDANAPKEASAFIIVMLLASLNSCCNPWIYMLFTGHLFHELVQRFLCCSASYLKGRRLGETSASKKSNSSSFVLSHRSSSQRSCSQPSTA
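Assay system: CHO cell line stably expressing human OTR | Also added: Oxytocin at about EC15, sub-maximal agonist stimulus | Times: Compound 6 min at room temperature before oxytocin, 100 s read | Measured by: Fluo-8 intracellular calcium fluorescence, ex 470-495, em 515-575 nm | Controls: EC15 oxytocin alone as 0%, 75 nM oxytocin as 100%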
OXTR agonist = activates the human oxytocin receptor; 320,000 tested, 0.32% active; AID 2435; CHO-OTR cells, Fluo-8 calcium fluorescence; normalized: DMSO 0%, oxytocin 100%; activation, % at 3 µM; P30559;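 active means activation above the mean of all tested compounds plus 3 SD, cutoff set per screening run, cut at about 20% in these data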;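 further: peak over basal fluorescence ratio from a 100 s FLIPR kinetic read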
TRPN1 counter = activates zebrafish TRPN1, counter-screen for TRPML3 agonists; 310 tested, 10% active; shares compounds with TRPML3 ag; HEK293 zebrafish TRPN1-YFP, Fluo-8 calcium fluorescence; scaled: carbachol wells 100%, DMSO wells 0%; activation, % at 3 µM;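 active means mean activation over replicates above a set limit taken from the earlier TRPN1 channel primary screen, cut at about 19% in these data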;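 further: 100% = carbachol and 0% = 0.3% DMSO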
TRPML3 ag conf = human TRPML3 agonism, confirmation | shares compounds with TRPML3 ag | HEK293 TRPML3-YFP, Fluo-8 calcium fluorescence; 100% set by carbachol, 0% by DMSO | activation, % at 3 µM | 310 tested, 80% active | AID 1526;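 active means activation above a set limit derived from the earlier primary screen, cut at about 12% in these data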
Active calls of the source: *; nt = no result shown. An excerpt weighted towards active compounds, which were near 0.58% of everything screened.

SMILES | TRPML3 ag | V1R ag counter | zfTRPN1 agonist | OXTR potentiate | OXTR agonist | TRPN1 counter | TRPML3 ag conf
CN(C(=O)C(Cl)Cl)C1CC2C=CC1C2 (stereo not drawn) | 1 | 1 | 0 | -4 | 1 | nt | nt
Cc1cc(C)n(C(=O)Cn2nc(C)c(Br)c2C)n1 | nt | -2 | nt | 3 | -2 | nt | nt
O=C(c1ccc([N+](=O)[O-])cc1)N(Cc1ccc(Cl)cc1Cl)N1C(=O)CCCC1=O | 16* | -1 | 2 | -6 | -1 | 2 | 25*
CCOC(=O)Cn1c(CN(Cc2ccccc2)Cc2ccccc2)nc2c1c(=O)n(C)c(=O)n2C | -1 | 8 | -2 | -7 | -1 | nt | nt
CCOc1ccccc1OCC(=O)Nc1ccc(OC)c(S(=O)(=O)N2CCCCC2)c1 | nt | 1 | nt | -8 | 0 | nt | nt
CSc1nsc(SC)c1C(=O)N1CCN(S(=O)(=O)c2ccc(C)cc2)C1C(C)C (stereo not drawn) | 46* | 0 | -1 | -13 | -2 | -2 | 26*
O=C(CN1C(=O)CSc2ccc(S(=O)(=O)N3CCOCC3)cc21)NCCCN1CCc2ccccc2C1 | 1 | -2 | 0 | -8 | 0 | nt | nt
CCOc1ccc(CCNS(=O)(=O)c2cccc3nsnc23)cc1OCC | 1 | -1 | 1 | -11 | 0 | nt | nt
CC1(C)CSC(=S)N1S(=O)(=O)c1ccccc1 | 32* | 0 | 0 | 1 | 1 | 1 | 20*
COC(=O)C1(C(C[N+](=O)[O-])c2ccco2)C(=O)NCC1c1ccccc1 (stereo not drawn) | 17* | 1 | 0 | 10 | 0 | 2 | 23*
O=C1C=C(O)CC(c2ccc(Cl)c(Cl)c2)C1 (stereo not drawn) | 1 | 0 | 1 | -12 | 1 | nt | nt
Cc1ccc(C(=O)NC(=S)NNC(=O)c2ccc([N+](=O)[O-])cc2)cc1 | nt | 4 | nt | -7 | 10 | nt | nt
Cc1cccc2sc(NC(=O)C3c4ccccc4Oc4ccccc43)nc12 | 0 | -1 | 1 | -11 | 0 | nt | nt
CCCCc1ccc(NC(=S)Nc2ccc(Cl)c(S(=O)(=O)N(C)C)c2)cc1 | 1 | 0 | 1 | -7 | 1 | nt | nt
CNC(=S)NNC(=O)c1cccs1 | 1 | -1 | 0 | -13 | 0 | nt | nt
O=C(CCl)Nc1ncc(S(=O)(=O)c2ccc([N+](=O)[O-])cc2)s1 | nt | 3 | nt | -3 | 5 | nt | nt
O=S(=O)(Cc1cc(Cl)nc(-c2ccccc2)n1)c1ccccc1 | 19* | -2 | -1 | 0 | -2 | -1 | 35*
Cc1noc(C)c1CS(=O)(=O)c1ccc([N+](=O)[O-])cc1 | 1 | 1 | 0 | -2 | 1 | nt | nt
Cc1cccc(CC2CC(=O)N(C3CCCCC3)C2=O)c1 (stereo not drawn) | 13* | -1 | 0 | 2 | -1 | -1 | 66*
CN(C)S(=O)(=O)N1CCN(c2cc(Cl)ccc2Cl)CC1 | 16* | 0 | -1 | -11 | -1 | -2 | 18*
CC(C)NC(=O)N(C)C[C@H]1Oc2ccc(NC(=O)Nc3ccccc3)cc2C(=O)N([C@@H](C)CO)C[C@@H]1C | nt | 1 | nt | -2 | 3 | nt | nt
COC(=O)c1ccc(Cl)cc1N(Cc1c(F)cccc1Cl)S(C)(=O)=O | 70* | -1 | 4 | -3 | -4 | 11 | 84*
Cc1cc(C)cc(N(CC(=O)N2CCOCC2)S(=O)(=O)c2ccccc2)c1 | 35* | -1 | 1 | -15 | 0 | 0 | 46*
N#C/C(=N/Nc1ccccc1[N+](=O)[O-])C(N)=S | 12* | 15 | 13 | -19 | 20 | 20* | 8
O=C(C1Cc2ccccc2CN1S(=O)(=O)c1ccc(F)cc1)N1CCCCCC1 (stereo not drawn) | 40* | -2 | 0 | 1 | -1 | 0 | 41*
O=C(NC(=S)NNC(=O)c1cccs1)c1ccc(Br)o1 | 12* | 16 | 2 | -9 | 13 | 18 | 22*
CC1=CC(C)(C)N(C(=O)CN2C(=O)c3ccccc3C2=O)c2ccccc21 | 67* | -1 | -1 | 0 | -2 | 2 | 92*
